Laboratory results as given in ChEMBL document CHEMBL4808210, “Mapping Chromone-3-Phenylcarboxamide Pharmacophore: Quid Est Veritas?” (J Med Chem, 2021).

Experiments:
[1] = target: T1, Amine oxidase [flavin-containing] B (Homo sapiens, UniProt P27338); assay: (§1) Inhibition of recombinant human MAO-B expressed in baculovirus infected BTI-TN- 5B1-4 insect cells using kynuramine as substrate preincubated for 10 mins in presence of substrate followed by enzyme addition and measured every minute for 30 mins by spectrophotometry analysis; format: cell-based
T1 sequence (P27338 whole entry): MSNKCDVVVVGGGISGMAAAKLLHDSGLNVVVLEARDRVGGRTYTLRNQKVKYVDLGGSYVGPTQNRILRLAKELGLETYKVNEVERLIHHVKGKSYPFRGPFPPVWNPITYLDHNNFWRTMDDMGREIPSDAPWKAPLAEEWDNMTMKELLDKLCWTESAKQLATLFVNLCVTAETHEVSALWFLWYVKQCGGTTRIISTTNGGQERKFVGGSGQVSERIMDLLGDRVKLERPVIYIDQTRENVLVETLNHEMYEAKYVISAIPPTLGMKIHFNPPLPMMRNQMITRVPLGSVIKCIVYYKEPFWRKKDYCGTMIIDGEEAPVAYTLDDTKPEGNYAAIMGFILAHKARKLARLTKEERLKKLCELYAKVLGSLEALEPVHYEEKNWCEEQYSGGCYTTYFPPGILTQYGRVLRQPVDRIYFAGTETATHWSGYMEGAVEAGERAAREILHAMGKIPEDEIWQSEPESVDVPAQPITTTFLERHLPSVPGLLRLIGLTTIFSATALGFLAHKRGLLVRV

[2] = target: T2, MAO-A (Homo sapiens, UniProt P21397); assay: as §1, with “MAO-A” for “MAO-B”, “cells at 10 uM” for “cells”, “analysis relative to control” for “analysis”; conditions: probe kynuramine, time 40 min
T2 sequence (P21397 whole entry): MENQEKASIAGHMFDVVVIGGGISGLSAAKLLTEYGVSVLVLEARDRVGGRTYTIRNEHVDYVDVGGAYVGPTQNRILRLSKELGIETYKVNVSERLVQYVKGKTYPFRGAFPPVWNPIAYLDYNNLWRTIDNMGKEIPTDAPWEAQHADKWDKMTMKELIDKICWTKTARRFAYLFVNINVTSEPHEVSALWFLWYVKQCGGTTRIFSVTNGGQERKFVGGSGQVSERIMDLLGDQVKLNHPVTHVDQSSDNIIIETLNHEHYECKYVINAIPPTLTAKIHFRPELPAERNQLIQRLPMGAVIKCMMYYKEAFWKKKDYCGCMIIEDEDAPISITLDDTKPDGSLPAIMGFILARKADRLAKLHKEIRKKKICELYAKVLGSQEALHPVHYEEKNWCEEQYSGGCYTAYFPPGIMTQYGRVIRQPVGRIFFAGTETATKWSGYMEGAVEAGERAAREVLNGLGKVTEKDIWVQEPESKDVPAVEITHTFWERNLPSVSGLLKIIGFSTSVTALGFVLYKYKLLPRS
Outline: (§2)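 Recombinant hMAO-A and hMAO-B were assayed with kynuramine as substrate. Percent inhibition was taken at 10 μM, the highest concentration tested. Where the hMAO-A IC₅₀ was not reached, it was taken as 10 μM.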

[3] = species: Homo sapiens; assay: Selectivity index, ratio of IC50 for recombinant human MAO-A expressed in baculovirus infected BTI-TN- 5B1-4 insect cells to IC50 for recombinant human MAO-B expressed in baculovirus infected BTI-TN- 5B1-4 insect cells using kynuramine as substrate preincubated for 10 mins in presence of substrate followed by enzyme addition and measured every minute for 30 mins by spectrophotometry analysis; outline: as §2
[4] = target: T1, Amine oxidase [flavin-containing] B; assay: Time dependent inhibition of recombinant human MAO-B expressed in baculovirus infected BTI-TN- 5B1-4 insect cells assessed as increase in enzyme activity at IC80 measured after 120 mins; conditions: bti-tn-5b1-4, 2 h
[5] = target: T1, Amine oxidase [flavin-containing] B; assay: Mixed-type inhibition of recombinant human MAO-B expressed in baculovirus infected BTI-TN- 5B1-4 insect cells at 1 to 5 nM using varying levels of kynuramine as substrate by Lineweaver-Burk plot analysis; conditions: dose 1-5 nM
Outline: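 Initial rates of hMAO-B activity were measured at six kynuramine concentrations (10−100 μM), without inhibitor and at three inhibitor concentrations. Kinetic parameters were read from a double-reciprocal Lineweaver−Burk plot. An Ackermann−Potter plot of total enzyme concentration was also constructed.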

[6] = tested on: SH-SY5Y; assay: Cytotoxicity against human SH-SY5Y cells assessed as effect on NR uptake at 1 to 10 uM measured after 24 hrs by neutral red uptake assay; format: cell-based; conditions: dose 1-10 µM
Outline: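 Differentiated SH-SY5Y cells were exposed to compounds at 1 and 10 μM for 24 h. Lysosomal activity was read as neutral red dye uptake and compared with untreated cells. Mean ± SEM of at least three independent experiments run in triplicate.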

[7] = tested on: Caco-2; assay: Cytotoxicity against human Caco-2 cells assessed as effect on cell viability at 1 to 10 uM measured after 24 hrs by MTT assay; format: cell-based; conditions: caco-2, 24 h, dose 1-10 µM
Outline: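 Caco-2 cells, and SH-SY5Y cells first differentiated toward a dopaminergic-like phenotype, were treated for 24 h with compounds at 1 and 10 μM. Metabolic activity was read as MTT reduction to formazan, relative to untreated cells. Mean ± SEM of at least three independent experiments, each in triplicate.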

[8] = tested on: HUVEC; assay: Cytotoxicity against HUVEC cells at 10 uM incubated for 24 to 48 hrs by Celltiter-Glo assay relative to control; format: cell-based; conditions: human, time 24-48 hrs
Outline: (§3)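 Cells (HEK-293, HUVEC, MCF-7) exposed to test compounds at 10 μM for 24 h; cytotoxicity read in triplicate with a luminescence kit measuring intracellular ATP levels.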

[9] = tested on: HEK293; assay: Cytotoxicity against HEK293 cells at 10 uM incubated for 24 to 48 hrs by Celltiter-Glo assay relative to control; format: cell-based; conditions: human, hek293, 10 µM, time 24-48 hrs; outline: as §3
[10] = tested on: MCF7; assay: Cytotoxicity against human MCF7 cells at 10 uM incubated for 24 to 48 hrs by Celltiter-Glo assay relative to control; format: cell-based; conditions: mcf7, 10 µM, time 24-48 hrs; outline: as §3
[11] = tested on: HUVEC; assay: Cytotoxicity against HUVEC cells incubated for 24 to 48 hrs by Celltiter-Glo assay; format: cell-based, Homo sapiens; conditions: huvec
[12] = tested on: HEK293; assay: Cytotoxicity against HEK293 cells incubated for 24 to 48 hrs by Celltiter-Glo assay; format: cell-based, Homo sapiens
[13] = tested on: MCF7; assay: Cytotoxicity against human MCF7 cells incubated for 24 to 48 hrs by Celltiter-Glo assay; format: cell-based
[14] = target: hERG (Homo sapiens, UniProt Q12809); assay: Inhibition of human ERG at 10 uM incubated for 2 hrs by fluorescence polarization assay relative to control
Chain of hERG (Q12809 whole entry): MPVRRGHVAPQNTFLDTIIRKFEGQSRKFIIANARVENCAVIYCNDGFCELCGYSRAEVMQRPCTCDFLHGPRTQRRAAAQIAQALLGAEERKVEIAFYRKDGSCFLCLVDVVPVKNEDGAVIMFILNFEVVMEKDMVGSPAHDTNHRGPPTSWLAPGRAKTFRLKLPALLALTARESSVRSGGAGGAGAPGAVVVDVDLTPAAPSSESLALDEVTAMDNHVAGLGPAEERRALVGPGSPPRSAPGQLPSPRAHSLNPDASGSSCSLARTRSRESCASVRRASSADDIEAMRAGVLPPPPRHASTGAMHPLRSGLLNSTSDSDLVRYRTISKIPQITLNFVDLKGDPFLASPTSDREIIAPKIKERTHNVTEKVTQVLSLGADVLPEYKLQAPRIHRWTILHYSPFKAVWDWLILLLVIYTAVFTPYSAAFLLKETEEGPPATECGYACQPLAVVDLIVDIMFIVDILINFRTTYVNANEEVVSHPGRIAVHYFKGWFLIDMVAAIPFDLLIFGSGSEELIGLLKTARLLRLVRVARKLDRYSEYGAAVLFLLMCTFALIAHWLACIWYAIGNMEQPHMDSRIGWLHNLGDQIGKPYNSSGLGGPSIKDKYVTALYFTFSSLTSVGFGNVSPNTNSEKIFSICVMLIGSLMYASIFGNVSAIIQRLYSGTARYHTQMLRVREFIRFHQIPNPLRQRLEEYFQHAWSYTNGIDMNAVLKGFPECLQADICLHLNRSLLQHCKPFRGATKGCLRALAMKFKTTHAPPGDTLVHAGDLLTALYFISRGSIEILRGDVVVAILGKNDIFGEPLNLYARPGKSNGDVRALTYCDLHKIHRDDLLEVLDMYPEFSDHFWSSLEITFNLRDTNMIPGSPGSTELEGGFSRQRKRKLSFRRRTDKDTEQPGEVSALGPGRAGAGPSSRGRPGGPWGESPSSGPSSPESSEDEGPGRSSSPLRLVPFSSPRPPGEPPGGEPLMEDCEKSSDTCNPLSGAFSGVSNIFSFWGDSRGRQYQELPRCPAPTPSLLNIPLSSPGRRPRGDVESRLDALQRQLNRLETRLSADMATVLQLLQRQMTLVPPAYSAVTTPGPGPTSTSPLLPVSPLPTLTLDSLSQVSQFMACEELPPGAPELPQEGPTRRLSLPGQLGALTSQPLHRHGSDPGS
Outline: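 hERG binding was measured by fluorescence polarization, using a homogenized membrane preparation containing hERG plus a fluorescent tracer. A drop in FP signal from tracer displacement was read as inhibition. Compounds were tested at 10 μM.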

[15] = target: ATP-dependent translocase ABCB1 (Homo sapiens, UniProt P08183); assay: Modulation of P-gp-mediated Rhodamine-123 efflux in human Caco-2 cells assessed as Rhodamine-123 accumulation at 10 uM pretreated for 30 mins in presence or absence of Zos followed by Rho-123 addition and measured after 90 mins by fluorescence spectroscopy; format: cell-based; conditions: caco-2, 2 h, time 120 min
Chain of ATP-dependent translocase ABCB1 (P08183 whole entry): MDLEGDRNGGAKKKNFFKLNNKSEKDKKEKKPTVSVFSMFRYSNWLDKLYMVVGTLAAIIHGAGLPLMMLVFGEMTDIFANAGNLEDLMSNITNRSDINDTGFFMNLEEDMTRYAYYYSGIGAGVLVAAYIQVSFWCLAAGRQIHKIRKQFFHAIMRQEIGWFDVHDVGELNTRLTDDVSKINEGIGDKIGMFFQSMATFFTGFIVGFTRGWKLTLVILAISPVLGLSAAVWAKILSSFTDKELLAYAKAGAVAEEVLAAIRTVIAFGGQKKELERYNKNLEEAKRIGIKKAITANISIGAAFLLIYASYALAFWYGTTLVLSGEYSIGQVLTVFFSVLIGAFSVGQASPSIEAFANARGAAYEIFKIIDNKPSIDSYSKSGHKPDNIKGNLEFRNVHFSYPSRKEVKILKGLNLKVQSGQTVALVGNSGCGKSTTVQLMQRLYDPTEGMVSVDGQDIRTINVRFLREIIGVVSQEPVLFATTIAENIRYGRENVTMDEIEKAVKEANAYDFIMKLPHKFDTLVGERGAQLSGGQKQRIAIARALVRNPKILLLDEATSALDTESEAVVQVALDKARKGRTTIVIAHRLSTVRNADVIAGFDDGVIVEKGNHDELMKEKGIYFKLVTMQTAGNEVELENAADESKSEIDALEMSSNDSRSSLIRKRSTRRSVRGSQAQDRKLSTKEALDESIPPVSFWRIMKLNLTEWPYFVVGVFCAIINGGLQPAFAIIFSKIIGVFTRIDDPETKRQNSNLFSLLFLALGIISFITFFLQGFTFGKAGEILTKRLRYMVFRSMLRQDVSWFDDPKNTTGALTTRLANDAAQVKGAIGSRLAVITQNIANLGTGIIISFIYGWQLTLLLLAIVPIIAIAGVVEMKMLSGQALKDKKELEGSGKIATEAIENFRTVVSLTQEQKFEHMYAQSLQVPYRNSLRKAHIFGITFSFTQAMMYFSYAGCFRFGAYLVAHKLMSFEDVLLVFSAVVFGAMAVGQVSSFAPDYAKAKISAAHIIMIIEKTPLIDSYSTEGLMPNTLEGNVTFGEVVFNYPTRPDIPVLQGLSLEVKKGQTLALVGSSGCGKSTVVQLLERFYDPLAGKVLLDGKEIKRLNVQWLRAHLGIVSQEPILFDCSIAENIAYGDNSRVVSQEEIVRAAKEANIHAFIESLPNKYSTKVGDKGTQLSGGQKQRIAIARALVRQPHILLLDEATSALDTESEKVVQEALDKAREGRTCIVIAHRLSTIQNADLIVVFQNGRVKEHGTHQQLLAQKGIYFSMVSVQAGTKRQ
Outline: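 Caco-2 cells were exposed to compounds at 10 μM during incubation with the P-gp substrate rhodamine 123 (5 μM). Zosuquidar served as the specific P-gp inhibitor. Cellular rhodamine 123 was read by fluorescence spectroscopy. Mean ± SEM of at least three independent experiments in triplicate.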

[16] = tested on: SH-SY5Y; assay: Protection against iron(III)-induced damage in human SH-SY5Y cells assessed as increase in lysosomal activity at 10 uM pretreated for 30 mins followed by iron(III) treatment after 24 hrs by NR uptake assay relative to control; format: functional; conditions: time 24.5 hrs
Outline: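 Differentiated SH-SY5Y cells were pretreated with compounds at 1 or 10 μM for 30 min, then exposed to iron(III) at 1000 or 1500 μM for 24 h. Viability was read by neutral red uptake. Mean ± SD of three independent experiments, two-way ANOVA.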

IC50 [1]: 1.52 nM
inhibition at 0.5 h, 10 µM [2]: 0.7%
TDI [4]: Active
inhibition (INH) [5]: Active
Activity [15]: Not Active
Compound: O=C(Nc1cccc(Cl)c1)c1csc2ccccc2c1=O
Ratio IC50 [3]: > 6570
Activity [6]: Non-Toxic
Activity [7]: Non-Toxic
Activity [8]: < 10%
Activity [9]: < 10%
Activity [10]: < 10%
IC50 [11]: Not Active
IC50 [12]: Not Active
IC50 [13]: Not Active
inhibition at 2 h, 10 µM [14]: < 10%
Activity [16]: 63%
